Reference: ChEMBL document CHEMBL4265926, “Synthesis and antibacterial activity evaluation of novel biaryloxazolidinone analogues containing a hydrazone moiety as promising antibacterial agents” (Eur J Med Chem, 2018)
Converted amounts (≈) assume the structure as drawn.

Assays:
[1] = target: T1, MAO-A (amine oxidase [flavin-containing] A) (Homo sapiens, UniProt P21397); assay: Inhibition of recombinant human MAOA expressed in baculovirus infected Sf9 insect cells at 30 uM using luciferin derived substrate pretreated for 15 mins followed by substrate addition and measured after 60 mins by luminescence assay relative to control; settings: probe luciferin derived substrate
T1 sequence (P21397 whole entry): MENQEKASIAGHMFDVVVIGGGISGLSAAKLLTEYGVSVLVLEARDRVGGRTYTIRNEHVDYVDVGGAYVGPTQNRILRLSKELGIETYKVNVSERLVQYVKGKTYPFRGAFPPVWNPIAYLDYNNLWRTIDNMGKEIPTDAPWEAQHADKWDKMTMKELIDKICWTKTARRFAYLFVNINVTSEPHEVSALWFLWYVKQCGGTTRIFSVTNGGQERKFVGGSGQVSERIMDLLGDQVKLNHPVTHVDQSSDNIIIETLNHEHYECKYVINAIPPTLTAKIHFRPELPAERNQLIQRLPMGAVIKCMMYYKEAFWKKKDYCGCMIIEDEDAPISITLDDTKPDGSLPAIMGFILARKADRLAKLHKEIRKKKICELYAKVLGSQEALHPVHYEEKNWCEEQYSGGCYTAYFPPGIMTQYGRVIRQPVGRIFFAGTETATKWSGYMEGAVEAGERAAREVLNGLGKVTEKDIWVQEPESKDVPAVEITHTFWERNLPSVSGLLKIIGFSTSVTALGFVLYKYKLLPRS
Outline: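 Human recombinant MAO-A with MAO-Glo luminescent kit. Compounds in DMSO (final 1% DMSO) preincubated with enzyme 15 min at room temperature, then luciferin derivative substrate added and reacted 60 min at room temperature. Luciferase detection reagent added for 20 min before luminescence read. Buffer replacing enzyme served as 100% inhibition control and DMSO as no-inhibition control; percent inhibition calculated against both.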

Staphylococcus aureus [2] = assay: Antibacterial activity against methicillin-resistant Staphylococcus aureus clinical isolates by broth liquid microdilution method; type: functional
Outline: (§1)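 Isolates were identified on an automated MicroScan WalkAway 96 system. Susceptibility was tested by broth microdilution following CLSI guidelines. MIC was taken as the lowest concentration giving complete inhibition of bacterial growth. S. aureus ATCC 29213 served as the control strain.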

Enterococcus faecium [3] = assay: Antibacterial activity against vancomycin-resistant Enterococcus faecium clinical isolates by broth liquid microdilution method; type: functional; outline: as §1
HepG2 = assay: Cytotoxicity against human HepG2 cells after 48 hrs by MTT assay; type: cell-based; settings: HepG2, 48 h
Outline: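 HepG2 cells grown in RPMI1640 with 10% FBS; about 4×10⁴ cells per well seeded in MEM, incubated 24 h at 37 ℃ in 5% CO₂, then exposed to compounds at indicated final concentrations for 48 h. MTT added (final 0.5 mg/mL) for 4 h at 37 ℃, formazan dissolved in DMSO, absorbance read at 492 nm. Triplicate runs; IC50 as mean ± SD.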

[4] = Half life in human liver microsomes at 1.5 uM in presence of NADPH by LC-MS analysis; type: ADME, microsome
Outline: (§2)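 Human liver microsomes with 1.5 µM compound in a 0.75 mg/mL microsome mix were pre-warmed at 37 °C for 5 min. Reaction started with NADPH (6 mM stock). Samples were quenched with acetonitrile plus internal standard at 0, 5, 15, 30 and 45 min, then read by LC/MS, in duplicate. T1/2 = ln(2)/k from the log-linear slope; Clint derived from T1/2; % remaining read at 45 min.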

[5] = Stability in human liver microsomes assessed as parent compound remaining at 1.5 uM pretreated for 5 mins followed by NADPH addition measured after 45 mins by LC-MS analysis; type: ADME, microsome; settings: read-out: Stability; outline: as §2
Staphylococcus aureus [6] = assay: Antibacterial activity against methicillin-sensitive Staphylococcus aureus clinical isolates by broth liquid microdilution method; type: functional; outline: as §1
Staphylococcus aureus [7] = assay: Antibacterial activity against methicillin-resistant Staphylococcus aureus by broth liquid microdilution method; type: functional; outline: as §1
Enterococcus faecalis [8] = assay: Antibacterial activity against linezolid-resistant Enterococcus faecalis by broth liquid microdilution method; type: functional; outline: as §1
[9] = Intrinsic clearance in human liver microsomes at 1.5 uM pretreated for 5 mins followed by NADPH addition measured after 5 to 45 mins by LC-MS analysis; type: ADME, microsome; settings: read-out: CLH; outline: as §2
Staphylococcus aureus [10] = assay: Antibacterial activity against Staphylococcus aureus ATCC 29213 by broth liquid microdilution method; type: functional; outline: as §1
Enterococcus faecium [11] = assay: Antibacterial activity against vancomycin-resistant Enterococcus faecium by broth liquid microdilution method; type: functional; outline: as §1
Staphylococcus aureus [12] = assay: Antibacterial activity against methicillin-sensitive Staphylococcus aureus by broth liquid microdilution method; type: functional; outline: as §1
Enterococcus faecalis [13] = assay: Antibacterial activity against linezolid-resistant Enterococcus faecalis clinical isolates by broth liquid microdilution method; type: functional; outline: as §1
Staphylococcus aureus [14] = assay: Potency index, ratio of linezolid MIC to test compound MIC for methicillin-sensitive Staphylococcus aureus; type: functional
Staphylococcus aureus [15] = assay: Potency index, ratio of linezolid MIC to test compound MIC for Staphylococcus aureus ATCC 29213; type: functional
Outline: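 MIC by broth microdilution per CLSI guidelines, taken as the lowest concentration giving complete growth inhibition; isolates identified on MicroScan WalkAway 96; S. aureus ATCC29213 used as control strain. Index expressed as linezolid MIC divided by test compound MIC.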

| Compound | inhibition at 1 h, 30 µM [1] | MIC50 (Staphylococcus aureus [2]) | MIC90 (Staphylococcus aureus [2]) | MIC (Enterococcus faecium [3]) | MIC50 (Enterococcus faecium [3]) | MIC90 (Enterococcus faecium [3]) | IC50 (HepG2) | half-life at 1.5 µM [4] | remaining at 0.75 h, 1.5 µM [5] | MIC (Staphylococcus aureus [6]) | MIC50 (Staphylococcus aureus [6]) | MIC90 (Staphylococcus aureus [6]) | MIC (Staphylococcus aureus [7]) | MIC (Enterococcus faecalis [8]) | MIC (Staphylococcus aureus [10]) | MIC (Enterococcus faecium [11]) | MIC (Staphylococcus aureus [12]) | MIC (Enterococcus faecalis [13]) | MIC50 (Enterococcus faecalis [13]) | MIC90 (Enterococcus faecalis [13]) | other results |
| --- | --- | --- | --- | --- | --- | --- | --- | --- | --- | --- | --- | --- | --- | --- | --- | --- | --- | --- | --- | --- | --- |
| CC(=O)NC[C@H]1CN(c2ccc(-c3ccc(/C=N/N4CCN(C(=O)CO)CC4)cc3)c(F)c2)C(=O)O1 | 80% | 0.0625 µg/mL (≈ 0.126 µM) | 0.125 µg/mL (≈ 0.251 µM) | 0.0625 to 0.5 µg/mL (≈ 0.126 to 1 µM) | 0.125 µg/mL (≈ 0.251 µM) | 0.25 µg/mL (≈ 0.502 µM) | 4.66 µM | 663 min | 93.9% | 0.0625 to 0.125 µg/mL (≈ 0.126 to 0.251 µM) | 0.0625 µg/mL (≈ 0.126 µM) | 0.125 µg/mL (≈ 0.251 µM) | 0.0675 µg/mL (≈ 0.136 µM) | 0.0675 µg/mL (≈ 0.136 µM) | 0.0675 µg/mL (≈ 0.136 µM) | 0.0675 µg/mL (≈ 0.136 µM) | 0.0675 µg/mL (≈ 0.136 µM) | 0.0625 to 0.125 µg/mL (≈ 0.126 to 0.251 µM) | 0.125 µg/mL (≈ 0.251 µM) | 0.25 µg/mL (≈ 0.502 µM) | CLint scaled at 1.5 µM [9]: 2.62 mL/min/kg |
| CC(=O)NC[C@H]1CN(c2ccc(-c3ccc(/C=N/N4CCSCC4)cc3)c(F)c2)C(=O)O1 | 81% | 0.125 µg/mL (≈ 0.274 µM) | 0.25 µg/mL (≈ 0.548 µM) | 0.0625 to 0.5 µg/mL (≈ 0.137 to 1.1 µM) | 0.15 µg/mL (≈ 0.329 µM) | 0.5 µg/mL (≈ 1.1 µM) | – | – | – | 0.0625 to 0.25 µg/mL (≈ 0.137 to 0.548 µM) | 0.125 µg/mL (≈ 0.274 µM) | 0.25 µg/mL (≈ 0.548 µM) | 0.0675 µg/mL (≈ 0.148 µM) | 0.0675 µg/mL (≈ 0.148 µM) | 0.0675 µg/mL (≈ 0.148 µM) | 0.0675 µg/mL (≈ 0.148 µM) | 0.0675 µg/mL (≈ 0.148 µM) | 0.0625 to 0.25 µg/mL (≈ 0.137 to 0.548 µM) | 0.125 µg/mL (≈ 0.274 µM) | 0.5 µg/mL (≈ 1.1 µM) | Ratio (Staphylococcus aureus [14]): 15 - 30; Ratio (Staphylococcus aureus [15]): 15 - 30 |
| CC(=O)NC[C@H]1CN(c2ccc(-c3ccc(/C=N/N4CCN(C)CC4)cc3)c(F)c2)C(=O)O1 | 71% | 0.0625 µg/mL (≈ 0.138 µM) | 0.125 µg/mL (≈ 0.276 µM) | 0.0625 to 0.5 µg/mL (≈ 0.138 to 1.1 µM) | 0.25 µg/mL (≈ 0.551 µM) | 0.5 µg/mL (≈ 1.1 µM) | 0.82 µM | 72.8 min | 64.7% | 0.0625 to 0.25 µg/mL (≈ 0.138 to 0.551 µM) | 0.0625 µg/mL (≈ 0.138 µM) | 0.125 µg/mL (≈ 0.276 µM) | 0.0675 µg/mL (≈ 0.149 µM) | 0.0675 µg/mL (≈ 0.149 µM) | 0.0675 µg/mL (≈ 0.149 µM) | 0.0675 µg/mL (≈ 0.149 µM) | 0.0675 µg/mL (≈ 0.149 µM) | 0.0625 to 0.25 µg/mL (≈ 0.138 to 0.551 µM) | 0.125 µg/mL (≈ 0.276 µM) | 0.125 µg/mL (≈ 0.276 µM) | Ratio (Staphylococcus aureus [14]): 15 - 30; CLint scaled at 1.5 µM [9]: 23.9 mL/min/kg; Ratio (Staphylococcus aureus [15]): 15 - 30 |
| CC(=O)NC[C@H]1CN(c2ccc(N3CCOCC3)c(F)c2)C(=O)O1 [LINEZOLID] | 74% | 2 µg/mL (≈ 5.93 µM) | 4 µg/mL (≈ 11.9 µM) | 1 to 4 µg/mL (≈ 2.96 to 11.9 µM) | 2 µg/mL (≈ 5.93 µM) | 4 µg/mL (≈ 11.9 µM) | > 25 µM | – | 104% | 1 to 2 µg/mL (≈ 2.96 to 5.93 µM) | 2 µg/mL (≈ 5.93 µM) | 2 µg/mL (≈ 5.93 µM) | 1 µg/mL (≈ 2.96 µM) | > 16 µg/mL | 1 µg/mL (≈ 2.96 µM) | 2 µg/mL (≈ 5.93 µM) | 1 µg/mL (≈ 2.96 µM) | > 16 µg/mL | > 16 µg/mL | > 16 µg/mL | MIC (Staphylococcus aureus [2]): 1 to 4 µg/mL (≈ 2.96 to 11.9 µM) |
